From publication PMC11590664 (European journal of medicinal chemistry, 2023)
pIC50: −log10 of the molar value.

Key:
HEK-293 cells = experiment: Cytotoxicity / viability assay, HEK-293; assay type: cell-based; conditions: Homo sapiens, HEK293, read-out: HEK-293 IC50
How it was run: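 HEK-293 cells were grown in medium per the provider's instructions with 100 units/mL penicillin and 100 μg/mL streptomycin, at 37 °C in 5 % CO2. Log-phase cells were seeded at 5000 per well, left 24 h, then exposed in triplicate to a range of test compound concentrations for 72 h. Resazurin was added for 4–6 h and fluorescence read. Values are relative to DMSO vehicle, with IC50 from a variable-slope normalized-response fit. Each compound was tested at least three times.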

[1] = test system: phosphorylation of FLT3 and ERK in MOLM14 cells; experiment: Western blot, MOLM14 cells; assay type: cell-based, human; conditions: 2 h
How it was run: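 Cells kept at 37 °C under 5 % CO2. Total cell lysates separated by SDS-PAGE and transferred to nitrocellulose. Membranes probed with primary antibodies to pFLT3 Y842, total FLT3, pERK, total ERK and GAPDH, then with secondary antibodies, and imaged.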

KIT = KIT (Homo sapiens, UniProt P10721); experiment: KINOMEscan site-directed competition binding assay, KIT; conditions: 4.5 nM compound, 97 kinase panel
How it was run: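 Competition binding read by qPCR against DNA-tagged kinases. Streptavidin magnetic beads loaded with biotinylated ligand (30 min, RT), biotin-blocked and washed. Kinase, beads and test compound (diluted from 100x DMSO stocks) combined in 20 % SeaBlock, 0.17x PBS, 0.05 % Tween 20, 6 mM DTT; 1 h RT with shaking. […] Kinase in eluate quantified by qPCR.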

Sequence of KIT (P10721 26-976): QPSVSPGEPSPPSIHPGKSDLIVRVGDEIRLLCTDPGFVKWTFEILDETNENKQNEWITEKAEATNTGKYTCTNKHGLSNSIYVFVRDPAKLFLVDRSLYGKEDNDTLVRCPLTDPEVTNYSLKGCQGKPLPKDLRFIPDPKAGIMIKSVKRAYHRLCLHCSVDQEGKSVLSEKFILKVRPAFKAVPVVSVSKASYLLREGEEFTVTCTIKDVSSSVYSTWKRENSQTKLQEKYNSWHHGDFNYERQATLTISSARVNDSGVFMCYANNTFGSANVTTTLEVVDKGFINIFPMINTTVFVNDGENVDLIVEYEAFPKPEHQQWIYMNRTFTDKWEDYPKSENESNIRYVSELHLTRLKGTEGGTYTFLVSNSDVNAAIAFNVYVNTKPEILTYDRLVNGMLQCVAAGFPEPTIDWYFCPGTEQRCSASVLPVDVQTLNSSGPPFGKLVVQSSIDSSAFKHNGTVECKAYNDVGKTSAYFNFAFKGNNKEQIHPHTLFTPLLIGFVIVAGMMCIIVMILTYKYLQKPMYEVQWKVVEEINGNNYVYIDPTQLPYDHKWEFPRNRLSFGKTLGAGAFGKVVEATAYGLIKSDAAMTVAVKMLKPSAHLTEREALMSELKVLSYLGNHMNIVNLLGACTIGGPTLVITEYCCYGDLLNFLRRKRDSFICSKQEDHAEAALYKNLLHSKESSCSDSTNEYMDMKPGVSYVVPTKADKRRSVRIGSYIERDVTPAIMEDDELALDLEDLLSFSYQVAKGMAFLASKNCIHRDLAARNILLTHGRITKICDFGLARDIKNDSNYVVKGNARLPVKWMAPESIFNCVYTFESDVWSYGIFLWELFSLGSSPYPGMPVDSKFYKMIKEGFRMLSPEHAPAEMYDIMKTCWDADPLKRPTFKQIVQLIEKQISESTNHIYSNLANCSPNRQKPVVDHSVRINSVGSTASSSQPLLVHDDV

Row | binding affinity with KIT (KIT) | SMILES | pIC50 (HEK-293 cells) | inhibitory effects on the phosphorylation of FLT3 and ERK ([1]; 1X IC50 (4.5 nM)) | inhibitory effects on the phosphorylation of FLT3 and ERK ([1]; 10X IC50)
1 | – | COc1ccc(Nc2cccc(-c3cnc4cc(-c5cnn(C)c5)ccn34)n2)cc1OC [Compound 20, N-(3,4-dimethoxyphenyl)-6-(7-(1-methyl-1H-pyrazol-4-yl)imidazo [1,2-a]pyridin-3-yl)pyridin-2-amine] | < 6.00 | – | –
2 | minimal binding affinity | Cn1cc(-c2ccn3c(-c4cccc(Nc5ccc(S(C)(=O)=O)cc5)n4)cnc3c2)cn1 [Compound 24, 6-(7-(1-methyl-1H-pyrazol-4-yl)imidazo [1,2-a]pyridin-3-yl)-N-(4-(methylsulfonyl)phenyl)pyridin-2-amine] | < 6.00 | noticeable signal downregulation | nearly complete signal downregulation
3 | – | COc1cc(Nc2cccc(-c3cnc4cc(-c5ccc(S(C)(=O)=O)cc5)ccn34)n2)cc(OC)c1OC [Compound 42, 6-(7-(4-(methylsulfonyl)phenyl)imidazo [1,2-a]pyridin-3-yl)-N-(3,4,5-trimethoxyphenyl)pyridin-2-amine] | < 6.00 | – | –
